# Screening results deposited in PubChem BioAssay by several laboratories.
# TRPML3 agonist: activates the human TRPML3 channel; HEK293 TRPML3-YFP, Fluo-8 calcium fluorescence; 100% = the carbachol control signal; activation, % at 3 µM; 220,000 tested, 0.29% active;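 active means activation above its plate's cutoff, the mean activation of the plate's test wells plus 3 SD, cut at about 12% in these data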
#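 system = HEK293 cells stably carrying human TRPML3-YFP | doses = one concentration, 3 µM nominal, 0.3% DMSO | timing = dye loading 1 h 37 °C then 30 min ambient, 125 s read | detection = Fluo-8 calcium dye fluorescence, ex 470-495, em 515-575 nm | benchmarks = high control carbachol 87 µM, low control DMSO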
# CRFBP-R2 block: blocks CRF-induced signaling of the CRF-BP/CRF-R2 complex | inhibition, % at 11.8 µM | HEK293 CRF-R2/CRF-BP, CRF-induced calcium fluorescence | 350,000 tested, 0.59% active | AID 588475;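 active means inhibition of the ligand-induced calcium signal above about 50% at the single tested concentration, limit read from the data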
# GPR7 antagonist: blocks human GPR7 receptor signaling; P48145; GPR7-expressing cells, fluorescence antagonist assay; inhibition, % at 4.4 µM; 290,000 tested, 1.1% active; AID 1861; in the data active means inhibition above about 16%, passing the limit was not always enough;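 further: cells stimulated with the agonist NPW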
# Target sequence (P48145 whole entry, looked up): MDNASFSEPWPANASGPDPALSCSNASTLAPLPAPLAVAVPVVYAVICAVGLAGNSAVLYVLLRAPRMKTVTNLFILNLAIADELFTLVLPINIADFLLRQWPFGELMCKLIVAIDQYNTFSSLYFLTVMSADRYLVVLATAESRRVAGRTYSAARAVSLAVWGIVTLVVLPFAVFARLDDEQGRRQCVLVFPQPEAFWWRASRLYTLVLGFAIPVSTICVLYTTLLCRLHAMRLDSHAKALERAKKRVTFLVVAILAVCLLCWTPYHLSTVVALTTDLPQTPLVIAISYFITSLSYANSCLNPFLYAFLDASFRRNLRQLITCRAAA
# zfTRPN1 agonist: agonists of zebrafish TRPN1 channel. HEK293 zebrafish TRPN1-YFP, Fluo-8 calcium fluorescence; 100% = response to 87 µM carbachol. activation, % at 3 µM. 220,000 tested, 0.18% active;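 active means activation above its plate's cutoff, the mean activation of test wells on that plate plus 3 SD, cut at about 19% in these data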
#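 Assay system: Zebrafish TRPN1-YFP in HEK293 cells | Incubation: Dye loading 1 h at 37 °C, then 30 min room temperature | Measured by: Kinetic Fluo-8 fluorescence, ex 470-495, em 515-575 nm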
# CRFBP-R2 agonist: agonists of human CRF-binding protein/CRF-R2 receptor complex | HEK293 CRF-R2/CRF-BP, calcium dye fluorescence (FLIPR); percent of saturating CRF peptide response | activation, % at 13.2 µM | 350,000 tested, 0.46% active | AID 588473;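 active means activation of at least 50%, plus an integration ratio under a set limit after plate pattern correction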
# GPR7 antag cf: human GPR7 antagonism, confirmation assay; inhibition, % at 4.4 µM; AID 1952; GPR7-expressing cells, calcium fluorescence antagonist mode; 2,400 tested, 52% active; shares compounds with GPR7 antagonist; in the data active means inhibition above about 24%;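 further: stimulated with the GPR7 agonist NPW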
# MCHR1 antagonist: antagonizes human MCHR1, a GPR7 antagonist counter-screen. AID 2148. 2,400 tested, 62% active. shares compounds with GPR7 antagonist. inhibition, % at 4.4 µM. MCHR1-expressing cells, fluorescence antagonist assay; in the data active means inhibition above about 22%
# A number is an active result; . = inactive; / = no result shown; + = active, no number. Most compounds without a hit are left out; they make up all but 2% or so of the library.
SMILES,TRPML3 agonist,CRFBP-R2 block,GPR7 antagonist,zfTRPN1 agonist,CRFBP-R2 agonist,GPR7 antag cf,MCHR1 antagonist
O=C(Nc1ccc(Cl)c(S(=O)(=O)N2CCOCC2)c1)c1ccc(OCC2CCCO2)cc1 (configuration not stated),.,.,41,.,.,47,90
COc1ccc(CCn2c(SCCN3CCCCC3)nc3ccccc3c2=O)cc1OC,.,.,35.5,.,.,30.5,35.4
O=C(CCn1c(=O)oc2ccccc21)NCc1ccco1,/,.,.,/,.,/,/
CC(C)Nc1ncnc2c1cnn2Cc1ccccc1Cl,/,.,.,/,.,/,/
O=S(=O)(NCC1CCCO1)c1ccc(Cl)cc1 (configuration not stated),/,.,.,/,.,/,/
COc1ccc(C(CNC(=O)c2cccc(S(=O)(=O)Nc3ccc(F)cc3)c2)N2CCOCC2)cc1 (configuration not stated),/,.,/,/,.,/,/
CC(C)(O)CN(C(=O)c1ccccc1)C1CCCCC1,/,.,/,/,.,/,/
CC1CN(C(=O)c2ccc(NS(=O)(=O)c3cccc(Cl)c3)cc2)CC(C)O1 (configuration not stated),/,.,.,/,.,/,/
Cc1c(N(C)S(=O)(=O)c2cc(C(=O)N3CCCC3)ccc2Cl)c(=O)n(-c2ccccc2)n1C,/,.,.,/,.,/,/
COc1ccc(NC(=O)CNc2ccccc2N2CCCC2=O)cc1S(=O)(=O)N1CCOCC1,/,.,/,/,.,/,/
O=C(c1ccc(Cl)cc1)N1CCC(C(=O)N2CCN(c3ncccn3)CC2)CC1,/,.,/,/,.,/,/
CCOc1ccc(-n2c(-c3ccc(Br)cc3)c[n+]3c2CCCCC3)cc1,.,.,29,.,.,39,36
COc1cc([N+](=O)[O-])cc(/C=C2/SC(=S)N(Cc3ccccc3)C2=O)c1O,/,.,.,/,.,/,/
CC(C)CNc1ncnc2c1cnn2Cc1ccccc1Cl,/,.,38.3,/,.,35.7,24.1
COc1ccccc1C(=O)NCCC(=O)Nc1ccc(S(=O)(=O)N2CC(C)CC(C)C2)cc1 (configuration not stated),/,.,/,/,.,/,/
O=C1NC(=O)C2(N1)c1ccccc1-c1ccccc12,/,.,/,/,.,/,/
CC1CC(C)CN(CC(O)COCc2ccccc2)C1 (configuration not stated),/,.,.,/,.,/,/
O=C(CSc1nnc(Cc2cccs2)n1Cc1ccco1)Nc1ccc(Cl)cc1Cl,.,.,28.4,.,.,31.2,34.5
Cc1cccc(OCC(=O)Nc2ccc3oc(=O)ccc3c2)c1,/,.,36,/,.,33,36
COC(=O)CSc1nnc(-c2ccc(S(=O)(=O)NCc3cccs3)cc2)o1,.,.,22,.,.,58,38
Clc1ccc(Cn2ncc3c(N4CCCC4)ncnc32)cc1,.,.,25,.,.,.,.
CCN1CCN(CCNC(=O)c2ccc(/C=C3/Sc4ccccc4N(Cc4ccccc4C)C3=O)cc2)CC1,.,.,26,.,.,83,91
FC(F)(F)c1cccc(-c2nc3nc(Cl)c(Cl)nc3[nH]2)c1,14.3,.,25.1,31.8,81.0,37.3,47.8
NC(=O)COc1ccc(S(=O)(=O)N2CCCC2)cc1,/,.,/,/,.,/,/
C[C@@]12C(=O)N(Cc3ccccc3)CC(=O)N1[C@H](/C=C/c1ccccc1)[C@@H]1C(=O)N(c3ccccc3)C(=O)[C@@H]12,/,.,.,/,.,/,/
SMILES,TRPML3 agonist,CRFBP-R2 block,GPR7 antagonist,zfTRPN1 agonist,CRFBP-R2 agonist,GPR7 antag cf,MCHR1 antagonist
COc1ccccc1NS(=O)(=O)c1ccc(C(=O)NCC(c2ccccc2OC)N(C)C)cc1 (configuration not stated),/,.,.,/,.,/,/
CCn1nnnc1SCC(=O)N1N=C(c2cccs2)CC1c1cccs1 (configuration not stated),/,.,/,/,.,/,/
CCSc1nsc(NC(=O)Nc2cccc(OC)c2)n1,/,.,28,/,.,37,61
CC1CCCC(C)N1C(=O)c1ccc(S(=O)(=O)NCc2ccco2)cc1 (configuration not stated),/,.,31,/,.,.,23
Cc1cccc(NS(=O)(=O)c2ccc(C(=O)NCC(c3ccccc3)N(C)C)cc2)c1C (configuration not stated),/,.,33,/,.,47,58
CCOc1ccccc1C=C1SC(=S)N(CC)C1=O,/,.,/,/,.,/,/
COc1ccccc1/C=c1\sc2nc(-c3ccco3)nn2c1=O,.,.,.,.,.,/,/
COc1ccc(Cl)cc1NC(=O)Nc1ccccc1C(N)=O,.,.,30,.,.,.,.
O=C(Oc1ccc(C(=S)N2CCCCC2)cc1)c1ccccc1,.,.,26,.,.,55,56
